UBC9 SUMO inh: inhibitors of human SUMOylation (UBC9); inhibition, % at 35 µM; P63279; HTRF SUMOylation assay, SAE1/SAE2 + UBC9, in vitro; 290,000 tested, 0.36% active; in the data active = inhibition above about 50%, passing the limit was not always enough
Target sequence (P63279 whole entry, looked up): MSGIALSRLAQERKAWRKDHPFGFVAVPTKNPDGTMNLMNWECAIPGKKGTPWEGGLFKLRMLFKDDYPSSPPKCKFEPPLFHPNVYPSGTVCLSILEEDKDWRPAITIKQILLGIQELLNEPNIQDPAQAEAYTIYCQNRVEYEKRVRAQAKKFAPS
TPT1 inhibitor: C. albicans TPT1 enzyme inhibition; recombinant caTPT1, FP RNA substrate dephosphorylation; inhibition, % at 5 µM; 300,000 tested, 0.81% active;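 active = inhibition above the mean of all tested compounds plus 3 SD, set per screening campaign, cut at about 24% in these data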;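 also: plate controls were DMSO alone for no effect and ferristatin control at 100 nM for full effect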
Rpn11 block: Rpn11 (human) deubiquitinase inhibition | 360,000 tested, 0.59% active | AID 588493 | human 26S proteasome, Ub4-pepOG fluorescence polarization; 20S core pre-blocked with epoxomicin | O00487 | calls only at 20 µM;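 active = inhibition at 20 µM, scaled to each plate's controls, above about 33%, limit read from the data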
HNF4A DNA FP: change in binding of human HNF4 alpha to DNA; P41235; 360,000 tested, 0.3% active; AID 1224865; HNF4a-FITC DNA binding, fluorescence polarization, 1 h; activity change, % at 10 µM; in the data active = activity change above about 30%, passing the limit was not always enough
CSN deneddyl inh: CSN deneddylation inhibition. Q92905. Purified CSN, SCF-Nedd8-OG deneddylation, fluorescence polarization. inhibition, % at 12.5 µM. 360,000 tested, 0.38% active. AID 651999;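 active = pattern-corrected inhibition above about 35%, with an unprinted fluorescence ratio check between 0.5 and 1.5, limit read from the data, passing the limit was not always enough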;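 also: 0% = enzyme with substrate and 100% = substrate without enzyme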
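Test system: Human Csn5 produced in HEK293T cells | Compound: 12.5 µM single point | Times: 90 min, room temperature | Signal: Fluorescence polarization readout | Read-out basis: % inhibition of substrate cleavage by Csn5 | Controls: no-enzyme wells high, enzyme-with-substrate wells low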
SENP1 inh: SENP1 (human) catalytic domain inhibition | AID 624204 | recombinant SENP1 catalytic domain, CyPet-SUMO1-YPet FRET cleavage | inhibition, % at 10 µM | Q9P0U3 | 360,000 tested, 0.21% active;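 active = inhibition at least 30% at 10 µM, raw YFP signal under a set limit, fluorescence ratio 0.5 to 1.5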;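 also: 0% = enzyme with DMSO and 100% = no enzyme wells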
Target sequence (Q9P0U3 419-644 limits assumed): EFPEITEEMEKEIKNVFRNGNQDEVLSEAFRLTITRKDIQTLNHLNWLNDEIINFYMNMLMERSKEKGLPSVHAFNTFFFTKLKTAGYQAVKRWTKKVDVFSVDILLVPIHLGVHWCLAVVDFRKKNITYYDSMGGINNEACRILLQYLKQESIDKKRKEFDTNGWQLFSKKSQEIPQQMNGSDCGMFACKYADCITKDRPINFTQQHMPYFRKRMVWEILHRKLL
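Test system: recombinant human SENP1 catalytic domain, His6-tagged / Medium: pH 8 Tris buffer with EDTA, NaCl, BME, BSA, NP40, catalase / Also added: SUMO1 FRET substrate flanked by Cypet and Ypet, 25 nM / Times: 50 min reaction at room temperature / Signal: FRET, CFP and YFP emission / Control set: no-enzyme low control and enzyme-plus-DMSO high control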
TPT1 inh confirm: confirmation of Candida albicans TPT1 inhibitors; shares compounds with TPT1 inhibitor; recombinant caTPT1, fluorescence polarization, RNase T1 coupled; inhibition, % at 5 µM; 2,400 tested, 74% active;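 active = inhibition above the primary screen limit, the mean inhibition of all tested compounds plus 3 SD, cut at about 25% in these data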
RNase T1 counter: counter-screen for TPT1 inhibitors: inhibitors of Aspergillus oryzae RNase T1; AID 2153; shares compounds with TPT1 inhibitor; 2,400 tested, 83% active; RNase T1 cleavage, fluorescence polarization, 1536-well; inhibition, % at 5 µM;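 active = inhibition above the solvent-only control well mean plus 3 SD, limit set per screening run, cut at about 23% in these data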;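 also: plate controls were DMSO wells with enzyme for no effect and wells without RNase T1 for full effect; inhibitors block cleavage so intact labeled substrate keeps polarization high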
An asterisk follows results filed as active; i = inactive; . = not tested or not shown; + = active, no number. Hits are enriched below; roughly 1.8% of the tested compounds scored in any of these assays.

SMILES	UBC9 SUMO inh	TPT1 inhibitor	Rpn11 block	HNF4A DNA FP	CSN deneddyl inh	SENP1 inh	TPT1 inh confirm	RNase T1 counter
Cc1ccc(C(=O)/C=C/c2cn(CC(O)CN3CCOCC3)c3ccccc23)cc1 (stereo not given)	-12.5	47.1*	.	24.5	13.7	-24.6	46.0*	56.6*
O=C(O)CN1C(=O)/C(=C\c2cn(CC(=O)N3CCOCC3)c3ccccc23)SC1=S	4.0	181.0*	.	193.8	153.6	-24.2	149.9*	144.3*
CCn1c(C)c(C2=CCN(S(=O)(=O)c3ccccc3)CC2)c2ccccc21	0.4	27.6*	i	2.5	9.9	-46.9	17.4	28.5*
O=C(Nc1ccc(Oc2cccnc2)cc1)c1ccccc1F	-4.4	-1.8	i	-1.2	2.3	0.1	.	.
Cc1c(Cc2ccccc2)c(=O)oc2c(CN(C)C)c(O)c(Cl)cc12	15.9	-0.9	i	-1.2	2.8	-22.9	.	.
CCCCCCC(=O)Nc1ccc(C(=O)N/N=C/c2cccnc2)cc1	-23.8	-1.0	i	5.2	-1.8	2.5	.	.
O=C(CCCN1C(=O)c2cccc3cccc(c23)C1=O)N1CCN(c2ccc(F)cc2)CC1	17.5	0.1	i	-4.8	-1.1	-2.0	.	.
COc1ccccc1OCCC(=O)OCC(=O)c1c(N)n(C)c(=O)n(C)c1=O	1.9	113.2*	i	1.4	-0.8	2.0	12.4	19.3
CCN(CC)S(=O)(=O)c1ccc(N2CCOCC2)c(NC(=O)c2ccc(F)cc2)c1	15.3	-4.7	i	2.2	-5.1	1.1	.	.
COc1ccc(Nc2ccc(S(=O)(=O)N3CCCCC3)cc2[N+](=O)[O-])cc1	-11.8	66.9*	i	-3.8	-2.3	4.1	5.9	9.2
COCCN1C(=O)/C(=C/c2ccc(N3CCCC3)cc2C)SC1=S	21.2	115.0*	.	120.0	31.5	37.9	99.0*	99.9*
COc1ccc(S(=O)(=O)N2CCN(C(=O)NCc3ccc(OC)c(OC)c3)CC2)cc1	-8.3	-2.3	i	0.8	0.5	0.1	.	.
COc1cc(/C=C2/C(=O)NN(c3ccc(F)cc3)C2=O)cc(Cl)c1O	-16.0	39.8*	i	6.4	14.0	-0.4	79.9*	99.1*
CCOc1ccccc1OCC(=O)OCC(=O)Nc1ncc(Cl)cc1Cl	17.9	-2.0	i	-2.6	-1.4	1.9	.	.
C=CCNC(=O)c1cc2c(=O)c3ccccc3oc2nc1C	16.8	48.4*	i	-0.6	18.9	8.4	10.8	15.6
CCOC(=O)C1=C(C)N=c2s/c(=C/c3ccco3)c(=O)n2C1c1cccc(OC)c1 (stereo not given)	35.1	31.2*	.	.	.	.	25.3*	34.9*
CC(C)(C)NC(=O)CSc1nc(O)cc(=O)n1-c1ccccc1F	15.8	109.2*	.	78.2*	56.2*	7.4	84.2*	94.3*
Cc1cccc(N=Cc2ccccc2O)c1C	.	.	i	-0.7	0.8	2.0	.	.
Cc1ccc(S(=O)(=O)Nc2cnn(-c3ccccc3)c(=O)c2Cl)cc1	11.1	-2.0	i	1.4	-8.4	1.3	.	.
O=c1nc(-c2ccccc2)cc(C(F)(F)F)[nH]1	23.7	2.2	i	1.9	-4.0	3.1	.	.
COc1cc([N+](=O)[O-])ccc1N/C=C/C(=O)c1cccs1	22.6	166.6*	.	147.3	-70.9	-23.7	143.4*	136.2*
O=C(O)c1ccc(N/N=C/c2cc3cc4c(cc3nc2Cl)OCCO4)cc1	18.6	26.8*	i	4.5	4.5	-40.8	37.7*	47.9*
